Results on 20 compounds are retold here after publication PMC12744307 (ACS infectious diseases, 2023).

In brackets after ≈: the same amount, converted by molar mass. Where two headings read alike, the source gives them in different places. Ends that are not written are not given here.

One data set concerns S. aureus USA300. Kind of data set: microbe, parasite or virus in culture. The format is cell-based, Staphylococcus aureus. The following applies: for MIC: Staphylococcus aureus.
Data set [1] can be described thus: Effect of MHB dilution on antimicrobial activity of a panel of antibiotics. Format: cell-based. The following applies: MHB from 100% to 12.5% (Figure S2).
In another data set the test system is E. coli membrane. In words: Membrane permeabilization. The format is cell-based, Escherichia coli. The following applies: Figure S4A.
Another data set concerns E. coli E423–17. Format: cell-based, Escherichia coli.
The subject of data set [2] is preformed biofilms of S. aureus USA300 LAC. Kind of data set: Disruption of preformed biofilms. The format is cell-based, Staphylococcus aureus. The following applies: 100% MHB, 24 h treatment, XTT. The procedure, abridged: (§1)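 Biofilms grown from an exponential-phase culture (OD600 ~0.4) for 24 h at 37°C in TSB, then washed with PBS to remove planktonic cells. Treated with peptide in MHB (different strengths) for 24 h at 37°C. Live cells measured with XTT in TSB (2 h, 37°C, A450), blanked on medium with XTT. Results given as % of water-treated biofilm, mean ± SD, one-way ANOVA.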

Data set [3] deals with preformed biofilms of E. coli E423–17. Kind of data set: Disruption of preformed biofilms. Format: cell-based, Escherichia coli. In a few lines: as §1
In a further data set the test system is S. aureus USA300 LAC. The format is cell-based, Staphylococcus aureus. The following applies: 17 passages at sub-MIC, MHB.
A further data set deals with P. aeruginosa 152. Format: cell-based, Pseudomonas aeruginosa.
Another data set relates to A. baumannii B28–16. The format is cell-based, Acinetobacter baumannii.
The test system of data set [4] is S. aureus USA300 membrane. Kind of data set: Membrane depolarization. The following applies: peptide up to 2× MIC; Triton X-100 0.1% (Figure 5C). Format: cell-based, Staphylococcus aureus. The procedure, abridged: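 Exponential-phase MRSA USA300 grown in TSB, washed, and resuspended in 2 volumes of PBS with 25 mM glucose. Energised for 15 min at 37°C, then given 500 nM (final) DiBAC4(3). Baseline fluorescence (ex 485/em 520 nm) read for 20 min; peptide then added and reading continued for 40 min. Triton X-100 (0.1%) was the positive control.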

Setting [5] is: MRSA|USA300, read-out: Antimicrobial activity (MIC), MRSA in MHB, 10% human serum.
[6] abbreviates: MRSA|USA300, read-out: Antimicrobial activity (MIC), MRSA in MHB, NaCl (150 mM).
The mark [7] stands for this setting: MRSA|USA300, pH 6.3, read-out: Antimicrobial activity (MIC), MRSA in MHB, pH 6.3.
The mark [8] stands for this setting: MRSA|USA300, pH 7.2, read-out: Antimicrobial activity (MIC), MRSA in MHB, pH 7.2.

As for `NCC[C@H](O)C(=O)N[C@@H]1C[C@H](N)[C@@H](O[C@H]2O[C@H](CN)[C@@H](O)[C@H](O)[C@H]2O)[C@H](O)[C@H]1O[C@H]1O[C@H](CO)[C@@H](O)[C@H](N)[C@H]1O` [Amikacin], the MIC with S. aureus USA300 (setting [5]) and in the data set on S. aureus USA300 (setting [6]) was 32 µM (≈ 18.7 µg/mL) each time. Further, in data set [1], the “Change in MIC with the dilution of MHB” value was “small changes in MIC values”.
For `CCCCCCCCCC(=O)N[C@@H](Cc1c[nH]c2ccccc12)C(=O)N[C@H](CC(N)=O)C(=O)N[C@@H](CC(=O)O)C(=O)N[C@@H]1C(=O)NCC(=O)N[C@@H](CCCN)C(=O)N[C@@H](CC(=O)O)C(=O)N[C@H](C)C(=O)N[C@@H](CC(=O)O)C(=O)NCC(=O)N[C@H](CO)C(=O)N[C@@H]([C@H](C)CC(=O)O)C(=O)N[C@@H](CC(=O)c2ccccc2N)C(=O)O[C@@H]1C` [Daptomycin], the “Antimicrobial activity (MIC)” value with S. aureus USA300 (USA300) amounted to 1 µM; with S. aureus USA300 (USA300, pH 6.3) it was 1 µM; in the data set with S. aureus USA300 (USA300, pH 7.2), 1 µM.
On to `CNC(C)C1CCC(N)C(OC2C(N)CC(N)C(OC3OCC(C)(O)C(NC)C3O)C2O)O1` (centres unmarked) [Gentamicin], for which the MIC was 1 to 2 µM (≈ 0.478 to 0.955 µg/mL) in the data set on S. aureus USA300 (setting [7]), 0.5 µM (≈ 0.239 µg/mL) with S. aureus USA300 (setting [8]), 0.5 to 1 µM (≈ 0.239 to 0.478 µg/mL) with S. aureus USA300 (setting [5]) and 1 µM (≈ 0.478 µg/mL) in the data set on S. aureus USA300 (setting [6]). Besides, the “Membrane permeation (PI fluorescence)” value in the data set on E. coli membrane is “did not permeate the E. coli membrane”.
For the compound `CC[C@H](C)[C@H](NC(=O)[C@H](CCCCN)NC(=O)[C@H](CCC(=O)O)NC(=O)[C@H](CCCCN)NC(=O)[C@H](CO)NC(=O)[C@H](CCCCN)NC(=O)[C@H](CCCNC(=N)N)NC(=O)[C@H](Cc1ccccc1)NC(=O)[C@H](Cc1ccccc1)NC(=O)[C@H](CC(=O)O)NC(=O)CNC(=O)[C@H](CC(C)C)NC(=O)[C@@H](N)CC(C)C)C(=O)NCC(=O)N[C@@H](CCCCN)C(=O)N[C@@H](CCC(=O)O)C(=O)N[C@@H](Cc1ccccc1)C(=O)N[C@@H](CCCCN)C(=O)N[C@@H](CCCNC(=N)N)C(=O)N[C@H](C(=O)N[C@H](C(=O)N[C@@H](CCC(N)=O)C(=O)N[C@@H](CCCNC(=N)N)C(=O)N[C@H](C(=O)N[C@@H](CCCCN)C(=O)N[C@@H](CC(=O)O)C(=O)N[C@@H](Cc1ccccc1)C(=O)N[C@@H](CC(C)C)C(=O)N[C@@H](CCCNC(=N)N)C(=O)N[C@@H](CC(N)=O)C(=O)N[C@@H](CC(C)C)C(=O)N[C@H](C(=O)N1CCC[C@H]1C(=O)N[C@@H](CCCNC(=N)N)C(=O)N[C@H](C(=O)N[C@@H](CCC(=O)O)C(=O)N[C@@H](CO)C(=O)O)[C@@H](C)O)C(C)C)[C@@H](C)CC)C(C)C)[C@@H](C)CC` [LL-37], the “Activity (MIC), screen of LL-37 fragments” value (“Activity (MIC), screen” for short) is “became active” in the data set on S. aureus USA300 (12.5% MHB (Figure 3)); “did not display any activity” with S. aureus USA300 (100% MHB (Figure 3)); “active” with E. coli E423–17 (100% MHB, rich media (Figure 3)). The “Antimicrobial activity (MIC) in cell culturing media” value is “remained active” in the data set on S. aureus USA300 (RPMI and DMEM media (Table S2)); “remained active” in the data set with E. coli E423–17 (RPMI and DMEM media (Table S2)). Besides, in [2], the “Antibiofilm activity against 24 h preformed biofilms” value is “essentially no antibiofilm activity”. The entries for the “Effect on biofilms with increase in peptide concentration” value in data set [3] (12.5% MHB (Figure S1)) and in [3] (100% MHB (Figure S1)) were “dose-dependent antibiofilm effect is clear” and “subtle effect”, respectively.
As for `CC(=O)NC[C@H]1CN(c2ccc(N3CCOCC3)c(F)c2)C(=O)O1` [Linezolid], the MIC in the data set on S. aureus USA300 (setting [7]), in the data set with S. aureus USA300 (setting [8]) and with S. aureus USA300 (setting [5]) was 8 µM (≈ 2.7 µg/mL) each time. Moreover, the “Change in MIC with the dilution of MHB” value in data set [1] is “essentially no changes in antibacterial activity”.
Consider `C/C(=C\C(=O)OCCCCCCCCC(=O)O)C[C@@H]1OC[C@H](C[C@@H]2O[C@H]2[C@@H](C)[C@H](C)O)[C@@H](O)[C@H]1O` [Muporicin], for which the “Antimicrobial activity (MIC)” value was 4 µM in the data set with S. aureus USA300 (MRSA in MHB, 10% human serum); 4 µM with S. aureus USA300 (MRSA in MHB, 20% human serum); 1 µM in the data set on S. aureus USA300 (MRSA in MHB, NaCl (150 mM)); 0.5 µM with S. aureus USA300 (MRSA in MHB, pH 6.3); 1 µM with S. aureus USA300 (MRSA in MHB, pH 7.2). The “Change in MIC with the dilution of MHB” value in data set [1] is “essentially no changes in antibacterial activity”.
Turning to `CCOc1ccc2ccccc2c1C(=O)N[C@@H]1C(=O)N2[C@@H]1SC(C)(C)[C@@H]2C(=O)O` [Nafcillin], the MIC with S. aureus USA300 (setting [5]) came out at 16 µM (≈ 6.63 µg/mL); in the data set with S. aureus USA300 (setting [6]), 32 µM (≈ 13.3 µg/mL). Besides, in the data set with S. aureus USA300 LAC, the “Fold increase of MIC after multiple passages” value is on record as 32 fold. Besides, the “Change in MIC with the dilution of MHB” value in [1] is “small changes in MIC values”.
As for `NC[C@H]1O[C@H](O[C@H]2[C@H](O)[C@@H](O[C@H]3O[C@H](CO)[C@@H](O)[C@H](N)[C@H]3O)[C@H](N)C[C@@H]2N)[C@H](N)C[C@@H]1O` [Tobramycin], in the data set with S. aureus USA300 (setting [6]), the MIC amounted to 4 µM (≈ 1.87 µg/mL). Further, in data set [1], the “Change in MIC with the dilution of MHB” value is on record as “essentially no changes in antibacterial activity”.
As to `CN[C@H](CC(C)C)C(=O)N[C@H]1C(=O)N[C@@H](CC(N)=O)C(=O)N[C@H]2C(=O)N[C@H]3C(=O)N[C@H](C(=O)N[C@H](C(=O)O)c4cc(O)cc(O)c4-c4cc3ccc4O)[C@H](O)c3ccc(c(Cl)c3)Oc3cc2cc(c3O[C@@H]2O[C@H](CO)[C@@H](O)[C@H](O)[C@H]2O[C@H]2C[C@](C)(N)[C@H](O)[C@H](C)O2)Oc2ccc(cc2Cl)[C@H]1O` [Vancomycin], the MIC was 0.5 µM (≈ 0.725 µg/mL) with S. aureus USA300 (setting [7]), 0.5 µM (≈ 0.725 µg/mL) in the data set on S. aureus USA300 (setting [8]), 0.5 µM (≈ 0.725 µg/mL) in the data set with S. aureus USA300 (setting [5]) and 0.5 to 1 µM (≈ 0.725 to 1.45 µg/mL) in the data set on S. aureus USA300 (setting [6]). Besides, the “Change in MIC with the dilution of MHB” value in data set [1] is “essentially no changes in antibacterial activity”.
Regarding “KEKIGKEFKR-NH2 (C-terminus assumed) [KE-10]”, the “Antimicrobial activity (MIC) in cell culturing media” value in the data set on S. aureus USA300 (USA300) is over 64 µM.
For KRIVQRIK-NH2 [W538], the “Activity (MIC), screen” value with E. coli E423–17 (E423–17) is 8 µM. For the same compound, in the data set with P. aeruginosa 152, the “Activity (MIC), P. aeruginosa” value is over 32 µM.
As for KRIWQRIK-NH2 [W539], the “Activity (MIC), P. aeruginosa” value in the data set on P. aeruginosa 152 is over 32 µM.
For KRIWQRWK-NH2 [W540], the “Activity (MIC), P. aeruginosa” value in the data set on P. aeruginosa 152 was over 32 µM. Moreover, the “Toxicity to HaCaT cells (viability)” value with human skin HaCaT cells is reported as “more toxic than other peptides”.
For KRWWQRWK-NH2 [W541], the “Activity (MIC), E. coli” value in the data set with E. coli E423–17 (E423–17) came to 8 µM. The “Activity (MIC), P. aeruginosa” value with P. aeruginosa 152 is over 32 µM.
With KRWWQWWK-NH2 [W542], in the data set on S. aureus USA300 (USA300), the “Activity (MIC), S. aureus” value worked out at 8 µM. The “Activity (MIC), E. coli” value in the data set with E. coli E423–17 (E423–17) is 4 µM. Moreover, in the data set with P. aeruginosa 152, the “Activity (MIC), P. aeruginosa” value fell in the range of 4 to 8 µM. Moreover, the “Activity (MIC), A. baumannii” value with A. baumannii B28–16 worked out at 32 µM.
As for “RIKDFLRNLV-NH2 (C-terminus assumed) [RIK-10]”, the “Activity (MIC), screen” value in the data set on S. aureus USA300 (12.5% MHB (Figure 3)) is on record as “became active”. Also, the “Antimicrobial activity (MIC) in cell culturing media” value in the data set on S. aureus USA300 (RPMI and DMEM media (Table S2)) was “poor activity”. For the same compound, in the data set with E. coli E423–17 (E423–17), the “Activity (MIC), screen” value is 16 µM and the “Antimicrobial activity (MIC) in DMEM” value was 8 µM. Moreover, the “Antimicrobial activity in RPMI” value in the data set on E. coli E423–17 (RPMI (Table S2)) is on record as “poor activity”.
Turning to RRWWRWWL-NH2 [W544], the “Activity (MIC), S. aureus” value with S. aureus USA300 (USA300) came to 4 µM. Moreover, the “Activity (MIC), E. coli” value in the data set with E. coli E423–17 (E423–17) is 4 µM. For the same compound, the “Activity (MIC), P. aeruginosa” value in the data set on P. aeruginosa 152 amounted to 4 µM. In addition, in the data set on human skin HaCaT cells, the “Toxicity to HaCaT cells (viability)” value was “more toxic than other peptides”.
For the compound RRWWRWWR-NH2 [W543], the “Antimicrobial activity (MIC)” value is 8 µM with S. aureus USA300 (USA300) and 8 µM in the data set with S. aureus USA300 (USA300, pH 7.2). Moreover, the “Activity (MIC), E. coli” value with E. coli E423–17 (E423–17) is 8 µM. Further, in the data set with P. aeruginosa 152, the “Activity (MIC), P. aeruginosa” value was 8 µM. Moreover, the “Toxicity to HaCaT cells (viability)” value in the data set with human skin HaCaT cells is listed as “least toxic”.
On to Triton X-100, for which, in data set [4], the Membrane depolarization entry is reported as “strong membrane depolarization”.
With colistin, the “Membrane permeation (PI fluorescence)” value in the data set with E. coli membrane was “powerful membrane permeator”.
